MrgX1 antagonist: blocks BAM8-22 activation of human MrgX1 receptor; B-score at 10 µM; Q96LB2; MRGX1-HEK293 calcium flux, Fluo-4, BAM8-22 antagonism; active compounds read low; hit rate 1.3% among 310,000;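 active means calcium-response B-score plate-corrected more than 3 library SD below zero, starting fluorescence within 5 deviations, no agonist response on first addition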;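 further: peak minus trough fluorescence over baseline after final BAM8-22 challenge near maximal dose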
Target sequence (Q96LB2 whole entry, looked up): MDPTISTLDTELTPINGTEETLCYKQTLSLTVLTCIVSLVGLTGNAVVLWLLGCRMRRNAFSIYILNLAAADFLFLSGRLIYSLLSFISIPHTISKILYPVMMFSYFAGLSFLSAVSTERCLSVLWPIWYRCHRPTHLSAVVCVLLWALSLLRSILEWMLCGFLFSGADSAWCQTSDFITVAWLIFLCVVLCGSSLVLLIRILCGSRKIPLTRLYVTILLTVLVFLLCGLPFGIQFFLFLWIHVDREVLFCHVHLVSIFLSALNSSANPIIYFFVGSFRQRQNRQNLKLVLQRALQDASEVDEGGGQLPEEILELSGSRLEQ
RGS4 pot: potentiators or activators of RGS4 | HEK293 M3R/inducible RGS4, carbachol calcium flux Fluo4; active compounds read low | B-score at 10 µM | hit rate 0.92% among 310,000;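 active means B-score of the integrated calcium signal more than 4 SD below the library mean, with starting fluorescence not abnormally high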;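 further: negative B-score means reduced calcium response which marks RGS4 activation or potentiation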
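System: HEK293 FlpIn-TREx cells, stable M3R, doxycycline-inducible RGS4. Timing: overnight RGS4 induction, 30 min dye load 37 °C, 20 min compound RT. Also added: carbachol, ECmax concentration. Measured by: Fluo4 fluorescence kinetic imaging of calcium. Evaluation: integrated calcium ratio converted to B score.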
MrgX1 agonist: human MrgX1 receptor agonism, primary screen; hit rate 0.44% among 310,000; Q96LB2; B-score at 10 µM; MrgX1-HEK293 cells, Fluo-4 calcium fluorescence, agonist mode; active compounds read high; AID 588627;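 active means calcium response B-score plate-corrected fluorescence ratio at least 3 library SD, with starting fluorescence B-score inside 5 SD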
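System: HEK293 cells stably expressing human MrgX1 receptor; Dosing: test compound in the initial addition of three; Schedule: overnight plating, then 30 min 37 °C plus 30 min room-temperature dye loading; Detection: kinetic calcium dye fluorescence, Fluo-4 NW; Controls: per-plate positive and negative controls for Z′ factor.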
MrgX1 PAM: human MrgX1 positive allosteric modulation, primary screen; Q96LB2; MrgX1-HEK293, Fluo-4 calcium flux, FDSS; active compounds read high; B-score at 10 µM; hit rate 0.63% among 310,000;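 active means plate-corrected calcium response at least 3 library SD above typical, normal starting fluorescence, not activating the receptor alone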;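 further: compound read alongside a low EC10 to EC30 dose of BAM8-22 agonist; peak minus trough fluorescence over baseline measured at the second addition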
RGS4 inh: human RGS4 inhibition; P49798; hit rate 0.45% among 310,000; AID 463165; B-score at 10 µM; HEK293 M3R/RGS4 inducible, Fluo-4 calcium flux; active compounds read high; triggered by carbachol at its EC20;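 active means B-score, a plate-corrected calcium signal, over three deviations above library mean, with baseline fluorescence within five deviations of library mean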;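 further: RGS4 expression induced by doxycycline in cells with stable M3 receptor; B-score is computed from the integrated fluorescence ratio over baseline after carbachol; higher B-score means a larger calcium signal and so more RGS4 inhibition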
Target sequence (P49798 whole entry, looked up): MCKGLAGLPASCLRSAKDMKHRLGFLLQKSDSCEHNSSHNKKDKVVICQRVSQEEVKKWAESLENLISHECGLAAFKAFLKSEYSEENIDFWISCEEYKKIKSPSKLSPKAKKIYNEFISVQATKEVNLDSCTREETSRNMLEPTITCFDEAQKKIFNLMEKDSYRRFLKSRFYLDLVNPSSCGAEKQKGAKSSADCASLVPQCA
Numbers without * were called inactive; i = inactive; nt = no result given. Only some compounds are listed: those with a hit (about 3.5% of all), similar ones and a draw of the others.

SMILES | MrgX1 antagonist | RGS4 pot | MrgX1 agonist | MrgX1 PAM | RGS4 inh
COc1ccc(-c2cc(C(=O)N3CCCCC3)c3ccccc3n2)cc1OC | i | i | i | i | i
O=C1CCCCCCC1Sc1ccccc1[N+](=O)[O-] (stereo unspecified) | i | i | i | 15* | i
COc1ccc(S(=O)(=O)n2cnc3cc(C)c(C)cc32)cc1 | i | i | i | i | i
CCN1C(=O)/C(=C/C=C2/CCCN2C)OC1=S | i | i | 27* | i | i
CCCCCCCCn1ccc(=N)cc1 | i | i | i | i | i
O=C(Nc1cnn(C23CC4CC(CC(C4)C2)C3)c1)c1cnn2c(C(F)(F)F)cc(-c3ccco3)nc12 | i | -8.5* | i | i | i
Cc1ccccc1N(CC(=O)NCCc1ccccc1)C(=O)c1csnn1 | i | i | i | i | i
COc1ccc(CCNC(=O)c2csc3c2CCCC3)cc1 | i | i | i | i | i
O=C(/C=C/c1ccco1)NC(=S)Nc1ccccn1 | i | i | i | 18* | i
O=C(Nc1ccc(N2CCOCC2)cc1)c1ccc([N+](=O)[O-])o1 | i | i | i | i | i
Cc1cc(C)c2sc(NC(=O)C3CC3)nc2c1 | i | i | i | i | i
Cc1nnc(NC(=O)C2CC(=O)N(C(C)c3ccccc3)C2)s1 (stereo unspecified) | i | i | i | i | i
C#CCOCCOCCOCCNc1nc(N2CCN(C(=O)CCCCCCCCCCNC(=O)Cn3cc(CCCCCN)nn3)CC2)nc(N2CCN(C(=O)CCCCCCCCCCNC(=O)Cn3cc(C[C@@H](C)O)nn3)CC2)n1 | -8.3* | nt | i | i | nt
CCCCCc1c2c(cc(O)c1C(=O)O)OC(=O)c1c(cc(OC)cc1C(=O)CCCC)O2 | -7.9* | -7* | i | i | i
CCNC(=O)NC(=O)C(C)OC(=O)CCCSc1nc2ccccc2s1 (stereo unspecified) | i | i | i | i | i
Cc1ccc(NC(=O)C(=O)NCCN2CCN(C(=S)Nc3ccccc3)CC2)cc1 | i | i | i | i | i
Cc1c(O)ccc(/C=N/Nc2nc(-c3cccnc3)nc3ccccc23)c1O | i | -8.1* | i | i | i
C=CCn1c(-c2ccc([N+](=O)[O-])cc2)n[nH]c1=S | i | -7.7* | i | i | i
C=CCNC(=O)CC(=O)N/N=C/c1cccc(C)c1 | -4.6* | i | i | i | i
COc1ccccc1NS(=O)(=O)c1cc(NC(=O)c2ccc3c(c2)OCCO3)ccc1C | i | i | i | i | i
COc1ccc(NC(=O)c2ccccc2NC(=O)c2ccco2)c(OC)c1 | i | i | i | i | i
CN1CCC(OC(=O)c2ccccc2Cl)CC1 | i | -7.2* | i | i | i
Cc1ccc(C2C(C#N)=C(N)SC(N)=C2C#N)o1 | -7.3* | i | i | i | i
CC(C)c1ccc(NC(=O)[C@@H](C)NC(=O)[C@@H]2Cc3ccccc3CN2)cc1 | i | -7.4* | i | i | i
COc1ccc(C(=O)NNC(=O)CSc2nc3c([nH]2)c(=O)n(C)c(=O)n3C)cc1 | -4.6* | i | i | i | i
SMILES | MrgX1 antagonist | RGS4 pot | MrgX1 agonist | MrgX1 PAM | RGS4 inh
O=C(N=Nc1ccc(NOC(=O)c2ccccc2Br)cc1)c1ccccc1O | i | i | i | 12* | i
Cc1cccc(OCc2nc(C#N)c(N3CCCC3)o2)c1 | i | i | i | i | i
O=C(COc1ccccc1)NNC(=S)NC(=O)c1ccc(Cl)cc1Cl | i | i | 98* | i | i
NC(=NCCCCCCN=C(N)/N=C(\N)Nc1ccc(Cl)cc1)/N=C(\N)Nc1ccc(Cl)cc1 | -5.7* | i | i | i | i
CCSc1nc2c(c(=O)n(C)c(=O)n2C)n1Cc1ccc(Cl)cc1 | i | i | i | i | i
CC(C)Cc1cc(CNC(=O)C2CCC(=O)N(Cc3cccc(C(F)(F)F)c3)C2)on1 (stereo unspecified) | i | i | i | i | i
CCOCCCNC(=O)C(Cc1ccccc1)NS(=O)(=O)c1ccc2c(c1)c(=O)n(C)c(=O)n2C (stereo unspecified) | -5.8* | i | i | i | i
Cc1nccn1CC(=O)N/N=C/c1cc(Br)cs1 | -5.3* | i | i | i | i
C#CCOCCOCCOCCNc1nc(N2CCN(C(=O)CCCCCCCCCCNC(=O)[C@H](CCCCN)n3cc(C[C@@H](C)CC)nn3)CC2)nc(N2CCN(C(=O)CCCCCCCCCCNC(=O)[C@@H]([C@H](C)O)n3cc(C)nn3)CC2)n1 | i | nt | i | 6.9* | nt
CCN(CC)CCC(C)OC(c1ccccc1)c1ccccc1 (stereo unspecified) | i | -8.7* | i | i | i
OC(c1ccccc1)(C1CCCCC1)C(CN1CCOCC1)c1ccccc1 (stereo unspecified) | -8.2* | i | i | i | i
O=C(Cc1cccc2ccccc12)Nc1ccc(Br)cc1C(=O)O | -6.3* | i | i | i | i
O=C(CCNC(=O)N1CCn2c1nc1ccccc12)NCc1ccccc1 | i | i | i | i | i
Cc1cc(-n2c(C)cc(C(=O)CSc3ncnc4ccccc34)c2C)no1 | -4.7* | i | i | i | i
CC(C)NC(=O)c1sc(=S)n2c1[nH]c(=O)c1ccc(C(=O)NCCc3ccc(Cl)cc3)cc12 | -5.9* | -8.2* | i | i | i
NC(=O)C1CCN(c2ccc3c(c2)S(=O)(=O)c2ccccc2C3=O)CC1 | i | i | i | i | i
COc1cc(C=O)ccc1Oc1nnnn1-c1ccc(C(N)=O)cc1 | i | i | i | i | i
O=C(C[n+]1cc(Br)cc2ccccc21)c1ccc(Cl)cc1 | i | i | i | 7.4* | i
COc1ccc(OCC(=O)Nc2c(C(=O)N(CCN(C)C)Cc3ccco3)oc3ccccc23)cc1 | -5.1* | i | i | i | i
CC(=O)Nc1ccc(C23CC4CC(CC(C4)C2)C3)cc1 | i | i | i | i | i
COC(=O)C(C)n1cnc2c(nnn2-c2ccccc2)c1=O (stereo unspecified) | i | i | i | i | i
Cc1cc(NC(=O)CSc2nnc3ccc(-c4ccc(F)cc4)nn23)no1 | i | i | i | i | i
CCN(CC)c1ccc(-c2nn3c(-c4n[nH]c5c4CCC5)nnc3s2)cc1 | -12* | -7.2* | i | i | i
O=C(OCC(=O)N1CCC(Cc2ccccc2)CC1)c1cc(Cl)ccc1O | i | i | i | i | i
CCCc1nc2ccccc2c(=O)n1NC(=O)c1c(O)c2cccc3c2n(c1=O)CCC3 | -5.7* | i | i | i | i

Compound activity: PubChem BioAssay, Johns Hopkins Ion Channel Center
